Drawing on ChEMBL document CHEMBL1145466, “Effects of carbapenem exposure on the risk for digestive tract carriage of intensive care unit-endemic carbapenem-resistant Pseudomonas aeruginosa strains in critically ill patients” (2007), this text covers MIC and Activity for 9 compounds.

In assay [1] the test system is Pseudomonas aeruginosa. Kind of assay: Antimicrobial activity against carbapenem-resistant Pseudomonas aeruginosa isolate. The class given is functional. In short, it runs like this: (§1)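 P. aeruginosa isolates came from rectal and oropharyngeal swabs of ICU patients, plated on MacConkey agar and incubated at 37°C for 48 h. Gram-negative, oxidase-positive bacilli were identified by conventional biochemical tests. Intermediate isolates were scored as resistant. Clonality was checked by PFGE (6 V/cm, 14°C, 23 h, 5–25 s pulses), read by Tenover criteria.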

The subject of assay [2] is Pseudomonas aeruginosa. The assay is described as follows: Antimicrobial activity against carbapenem-resistant Pseudomonas aeruginosa assessed as percent resistant isolates. The class given is functional. In short, it runs like this: as §1

In the assay on Pseudomonas aeruginosa [1], `CC(O)[C@H]1C(=O)N2C(C(=O)O)=C(SCCNC=N)C[C@H]12` (single isomer, unassigned) [IMIPENEM ANHYDROUS] had an MIC not below 8 µg/mL. In the assay with Pseudomonas aeruginosa [2], the Activity is recorded as 100%.
For `NCC[C@H](O)C(=O)N[C@@H]1C[C@H](N)[C@@H](O[C@H]2O[C@H](CN)[C@@H](O)[C@H](O)[C@H]2O)[C@H](O)[C@H]1O[C@H]1O[C@H](CO)[C@@H](O)[C@H](N)[C@H]1O` [AMIKACIN], the MIC in the assay with Pseudomonas aeruginosa [1] was more than 16 µg/mL. Besides, the Activity in the assay on Pseudomonas aeruginosa [2] is 19%.
The corresponding values for `C[C@H]1[C@H](NC(=O)/C(=N\OC(C)(C)C(=O)O)c2csc(N)n2)C(=O)N1S(=O)(=O)O` [AZTREONAM] are more than 8 µg/mL and 33%.
In the case of `CC(C)(O/N=C(\C(=O)N[C@@H]1C(=O)N2C(C(=O)[O-])=C(C[n+]3ccccc3)CS[C@H]12)c1csc(N)n1)C(=O)O` [CEFTAZIDIME], the MIC against Pseudomonas aeruginosa [1] is more than 8 µg/mL. The Activity in the assay on Pseudomonas aeruginosa [2] came out at 28.5%.
The corresponding values for `O=C(O)c1cn(C2CC2)c2cc(N3CCNCC3)c(F)cc2c1=O` [CIPROFLOXACIN] are not below 2 µg/mL and 59.5%.
The corresponding values for `C[C@@H](O)[C@H]1C(=O)N2C(C(=O)O)=C(S[C@@H]3CN[C@H](C(=O)N(C)C)C3)[C@H](C)[C@H]12` [MEROPENEM] are not below 8 µg/mL and 59.5%.
Regarding `CCN1CCN(C(=O)N[C@@H](C(=O)N[C@@H]2C(=O)N3[C@@H]2SC(C)(C)[C@@H]3C(=O)O)c2ccccc2)C(=O)C1=O` [PIPERACILLIN], the MIC against Pseudomonas aeruginosa [1] was more than 64 µg/mL. Moreover, the Activity with Pseudomonas aeruginosa [2] came to 21%.
`CC1(C)S[C@@H]2[C@H](NC(=O)[C@H](C(=O)O)c3ccsc3)C(=O)N2[C@H]1C(=O)O` [TICARCILLIN] yielded an MIC in the assay on Pseudomonas aeruginosa [1] of more than 64 µg/mL. Moreover, the Activity in the assay with Pseudomonas aeruginosa [2] is given as 28.5%.
The corresponding values for `NC[C@H]1O[C@H](O[C@H]2[C@H](O)[C@@H](O[C@H]3O[C@H](CO)[C@@H](O)[C@H](N)[C@H]3O)[C@H](N)C[C@@H]2N)[C@H](N)C[C@@H]1O` [TOBRAMYCIN] are more than 4 µg/mL and 55%.
